Where a name gives a salt, the structure may show the parent alone.

Experiment [1] is filed under the species Cavia porcellus. In words: Ability to prevent constrictions induced by SRS-A (slow reacting substance of anaphylaxis) in guinea pig ileum. Format: functional. Summed up: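 Ileum segments (1.5 cm) from 200–250 g guinea pigs are held in Tyrode's solution with 10^-6 M atropine sulfate and 10^-6 M pyrilamine maleate, at 37 °C, aerated with 95% O2/5% CO2. SRS-A comes from egg albumin challenge of chopped lung from actively sensitized guinea pigs, dosed to give 50% of maximal isotonic contraction. Compound is added 3 min before challenge. Three concentrations (10–90% inhibition) are run in duplicate, and IC50 is taken from the log dose-response curve.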

Experiment [2] is filed under the species Cavia porcellus. Put plainly: Ability to prevent constrictions induced by SRS-A (slow reacting substance of anaphylaxis) in guinea pig ileum at a concentration of 1x 10E-5 M. Format: functional.

A word on the IC50: it is the concentration needed to halve the response being measured. A high value points to weaker potency in that assay. Molecule `CC(C)c1ccc2nc3ccc(C(=O)NCCN4CCC(c5ccccc5)CC4)cn3c(=O)c2c1` returned an IC50 in the experiment listed under Cavia porcellus [1] of 1000 nM.

Turning to `CCN(CC)CCNC(=O)c1ccc2nc3ccc(C(C)C)cc3c(=O)n2c1`, the IC50 in the experiment filed under Cavia porcellus [1] was 5000 nM.

In the case of `CC(C)c1ccc2nc3ccc(C(=O)NCCNc4ccccc4)cn3c(=O)c2c1`, the IC50 in the experiment filed under Cavia porcellus [1] was 2500 nM.

For `CC(C)c1ccc2nc3ccc(C(=O)NCCN4C(C)(C)CCCC4(C)C)cn3c(=O)c2c1`, the midpoint of inhibition in the experiment listed under Cavia porcellus [1], the IC50, lay at 1000 nM.

In general, inhibition refers to the drop in the measured response relative to a control, in per cent. Low readings indicate a response near the control, high ones a response far below the control. Take `CCN(CC)CCOC(=O)c1ccc2nc3ccc(C)cc3c(=O)n2c1`: in the experiment filed under Cavia porcellus [2], the inhibition at 10 µM was found to be 11%.

As for `CCCCCOC(=O)c1ccc2nc3ccc(C(C)C)cc3c(=O)n2c1`, testing at 10 µM in the experiment listed under Cavia porcellus [2] gave an inhibition of 10%.

`CCN(CC)CCNC(=O)c1ccc2nc3ccc(C(C)(C)C)cc3c(=O)n2c1` returned an IC50 in the experiment filed under Cavia porcellus [1] of 10000 nM.

In the case of `CCC(C)c1ccc2nc3ccc(C(=O)NCCN(CC)CC)cn3c(=O)c2c1` (stereo not drawn), the IC50 in the experiment listed under Cavia porcellus [1] was found to be 10000 nM.

In the experiment listed under Cavia porcellus [1], `CC(C)c1ccc2nc3ccc(C(=O)NCCN4CCC(Cc5ccccc5)CC4)cn3c(=O)c2c1` showed an IC50 of 1000 nM.

On to `CCN(CC)CC(C)OC(=O)c1ccc2nc3ccc(C(C)C)cc3c(=O)n2c1` (stereo not drawn), for which the IC50 in the experiment listed under Cavia porcellus [1] was found to be 10000 nM.

Turning to `CC(C)c1ccc2nc3ccc(C(=O)NCCN(c4ccccc4)c4ccccc4)cn3c(=O)c2c1`, the IC50 in the experiment listed under Cavia porcellus [1] was found to be 10000 nM.

As to `CC(C)c1ccc2nc3ccc(C(=O)NCCN4CCN(C)CC4)cn3c(=O)c2c1`, at 10 µM the inhibition in the experiment listed under Cavia porcellus [2] was 34%.

In turn, `CCN(CC)CCOC(=O)c1ccc2nc3ccc(OC(C)C)cc3c(=O)n2c1` had an inhibition at 10 µM in the experiment filed under Cavia porcellus [2] of 17%.

`CCN(CC)CCOC(=O)c1ccc2nc3ccc(OC)cc3c(=O)n2c1`: at 10 µM the inhibition in the experiment listed under Cavia porcellus [2] was 0%.

`CCN(CC)CCOC(=O)c1ccc2nc3ccc(SC)cc3c(=O)n2c1`: at 10 µM the inhibition in the experiment filed under Cavia porcellus [2] was 0%.

Turning to `CC(C)c1ccc2nc3ccc(C(=O)NCCN(C(C)C)C(C)C)cn3c(=O)c2c1`, the IC50 in the experiment listed under Cavia porcellus [1] was 1000 nM.

`CC(C)c1ccc2nc3ccc(C(=O)OCCN4CCCCC4)cn3c(=O)c2c1`: in the experiment listed under Cavia porcellus [1], the IC50 is 6000 nM.

`CCN(CC)CCNC(=O)c1ccc2nc3ccc(CC(C)C)cc3c(=O)n2c1`: in the experiment filed under Cavia porcellus [1], half-maximal inhibition (IC50) was put at 1000 nM.

For `CC(C)c1ccc2nc3ccc(C(=O)NCCN(C)C)cn3c(=O)c2c1`, the inhibition at 10 µM in the experiment filed under Cavia porcellus [2] amounted to 42%.

Regarding `CCN(CC)CCOC(=O)c1ccc2nc3ccc(C(C)C)cc3c(=O)n2c1`, the IC50 in the experiment filed under Cavia porcellus [1] amounted to 4000 nM.

In turn, `CC(C)c1ccc2nc3ccc(C(=O)NCCN(C4CCCCC4)C4CCCCC4)cn3c(=O)c2c1` had an IC50 in the experiment filed under Cavia porcellus [1] of 2000 nM.

Turning to `CC(C)c1ccc2nc3ccc(C(=O)NCCN4CCCCC4)cn3c(=O)c2c1`, testing at 10 µM in the experiment listed under Cavia porcellus [2] gave an inhibition of 15%.

The molecule `CCCc1c(OCC(O)COc2ccc3c(=O)cc(C(=O)O)oc3c2CCC)ccc(C(C)=O)c1O` (stereo not drawn) [FPL-55712 SODIUM SALT] gave an IC50 in the experiment listed under Cavia porcellus [1] of 35 nM.

Molecule `CCN(CC)CCCNC(=O)c1ccc2nc3ccc(C(C)C)cc3c(=O)n2c1` registered an inhibition at 10 µM in the experiment filed under Cavia porcellus [2] of 37%.

Regarding `CCN(CC)CCNC(=O)c1ccc2nc3ccc(C(C)C)cn3c(=O)c2c1`, in the experiment listed under Cavia porcellus [2], the inhibition at 10 µM was 6%.

The molecule `CC(C)c1ccc2nc3ccc(C(=O)NCCN4CCN(C(c5ccccc5)c5ccccc5)CC4)cn3c(=O)c2c1` came in with an IC50 in the experiment filed under Cavia porcellus [1] of 1000 nM.

`CCN(CC)CCOC(=O)c1ccc2nc3ccc(C(C)C)cn3c(=O)c2c1` gave an inhibition at 10 µM in the experiment listed under Cavia porcellus [2] of 5%.

Consider `CC(C)c1ccc2nc3ccc(C(=O)NCCN4CCN(c5ccccc5)CC4)cn3c(=O)c2c1`, for which the IC50 in the experiment filed under Cavia porcellus [1] was determined as 1000 nM.

The values above are taken from ChEMBL document CHEMBL1122396, “Antagonists of slow-reacting substance of anaphylaxis. 1. Pyrido[2,1-b]quinazolinecarboxylic acid derivatives” (J Med Chem, 1983).
